Our source for the inhibition and Activity values is ChEMBL document CHEMBL1250464, “The marine sponge metabolite mycothiazole: a novel prototype mitochondrial complex I inhibitor” (Bioorg Med Chem, 2010).

Each structure is given as a SMILES string. Active and inactive are the calls of the source. The calls are words filed in the database; no cut-off is given here.

Series [1] deals with T47D. The series is described as follows: Inhibition of hypoxia-induced HIF-1 activation in human T47D cells at 0.1 to 1000 nM by luciferase reporter gene assay. Type of series: cell-based. An outline of the steps: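 T47D cells (DMEM/F12, 10% FBS) carrying the pHRE3-TK-Luc HIF-1 luciferase reporter were exposed to hypoxia (1% O₂) for 16 h with compound at 0.1, 0.3, 1, 3, 10, 30, 100 and 1000 nM. Cycloheximide at 100 μM served as positive control. Data are from one representative triplicate experiment, mean ± SD.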
In general terms: Reporter assays use an easily measured gene product as a stand-in for the process of interest.

For series [2], the system named is T47D. The series is described as follows: Reduction of hypoxia-induced VEGF mRNA expression in human T47D cells treated after 16 hrs of hypoxia by RT-PCR analysis. Type of series: functional, cell-based. An outline of the steps:
(§1)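 T47D cells held at 1% O2 for 16 h with or without compound. Total RNA measured by real-time RT-PCR, normalized to 18S rRNA, and expressed relative to the normoxic control. Mean of two independent experiments.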

Series [3] concerns T47D. The series is described as follows: Reduction of hypoxia-induced GLUT1 mRNA expression in human T47D cells treated after 16 hrs of hypoxia by RT-PCR analysis. Type of series: functional, cell-based. An outline of the steps: as §1
For series [4], the system named is T47D. The series can be described thus: Cytotoxicity against human T47D cells assessed as inhibition of cell proliferation after 48 hrs by SRB assay relative to control. Type of series: functional. Also on record: scale not given: the % may be the effect or the level left. A general note: The SRB assay estimates cell density from bound dye.
The test system of the next series is MDA-MB-231. The series is described as follows: Cytotoxicity against human MDA-MB-231 cells assessed as inhibition of cell proliferation after 48 hrs by SRB assay. The format is functional, cell-based.
The test system of series [5] is T47D. The series can be described thus: Reduction of hypoxia-induced VEGF mRNA expression in human T47D cells at 0.1 uM treated after 16 hrs of hypoxia by RT-PCR analysis. The format is functional, cell-based. An outline of the steps:
(§2)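 T47D cells were held at 1% O₂ for 16 h with or without compound. Total RNA was isolated and target mRNA was quantified by real-time RT-PCR, normalized to 18S rRNA, and expressed relative to the normoxic control. Values are averages of two independent experiments.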

Series [6] deals with T47D. The series can be described thus: Reduction of hypoxia-induced GLUT1 mRNA expression in human T47D cells at 0.1 uM treated after 16 hrs of hypoxia by RT-PCR analysis. Type of series: functional, cell-based. An outline of the steps:
as §2

Series [7] deals with T47D. The series is described as follows: Inhibition of electron transport protein complex 1-mediated cellular respiration in digitonin-permeabilized human T47D cells at 30 nM presence of succinate. Type of series: cell-based.
In series [8] the test system is T47D. The series is described as follows: Reduction of hypoxia-induced secreted VEGF protein level in human T47D cells after 16 hrs by ELISA. The format is functional, cell-based. An outline of the steps:
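T47D cells exposed to 1% O2 or 10 μM 1,10-phenanthroline for 16 h with or without compound. Secreted VEGF in conditioned medium measured by ELISA and normalized to cellular protein (micro BCA). Mean with SD, N = 3. One-way ANOVA with Bonferroni post hoc test.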

Series [9] has as its system T47D. The series can be described thus: Inhibition of 1,10-phenanthroline-induced HIF-1 activation in human T47D cells at up to 10 uM by luciferase reporter gene assay. Type of series: cell-based. An outline of the steps: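 T47D cells carrying the pHRE3-TK-Luc HIF-1 luciferase reporter. HIF-1 induced chemically with 10 μM 1,10-phenanthroline. Compound tested at concentrations up to 10 μM.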

Series [10] relates to T47D. The series can be described thus: Inhibition of tumor angiogenesis in human T47D cells in conditioned medium at 10 nM treated after 16 hrs of hypoxia by HUVEC-based tube formation assay. The format is functional, cell-based. An outline of the steps: (§3)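 Conditioned media collected from T47D cells treated for 16 h, normoxic or hypoxic (1% O2), with or without compound (10 nM). Media applied to HUVECs for tube formation. Relative tube length and branching points counted in three random fields, mean with SD. One-way ANOVA with Bonferroni post hoc test.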

Series [11] concerns T47D. The series is described as follows: Inhibition of tumor angiogenesis in human T47D cells in normoxic conditioned medium at 10 nM by HUVEC-based tube formation assay. The format is functional, cell-based. An outline of the steps:
as §3

Series [12] relates to T47D. The series is described as follows: Inhibition of hypoxia-induced HIF-1alpha protein accumulation in human T47D cell nucleus at 10 to 100 nM treated after 4 hrs of hypoxia by Western blotting. The format is functional, cell-based. An outline of the steps: (§4)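 Nuclear extracts prepared from T47D cells held at 1% O2 for 4 h with or without compound. HIF-1α and HIF-1β protein levels determined by western blot.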
On the technique in general: A western blot detects proteins with antibodies after separation by electrophoresis.

In series [13] the test system is T47D. The series is described as follows: Inhibition of hypoxia-induced HIF-1beta protein accumulation in human T47D cell nucleus at 10 to 100 nM treated after 4 hrs of hypoxia by Western blotting. The format is functional, cell-based. An outline of the steps:
as §4

The subject of series [14] is T47D. The series can be described thus: Inhibition of oxygen consumption in human T47D cells. Type of series: functional, cell-based. An outline of the steps:
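Oxygen consumption measured with a Clark-type electrode in non-permeabilized T47D cells. Rotenone served as the complex I reference. Data given as % inhibition versus untreated control, averaged over three independent experiments with SD.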

The subject of series [15] is T47D. The series can be described thus: Inhibition of electron transport protein complex 2-mediated cellular respiration in digitonin-permeabilized human T47D cells at 10 to 30 nM presence of succinate. Type of series: cell-based. An outline of the steps:
(§5)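 Clark-type oxygen electrode used to follow O2 consumption in T47D cells permeabilized with 10 μM digitonin. Substrates and inhibitors added one after another at set times. For complex I, respiration was started with malate/pyruvate, compound (10 nM) was added, then succinate was added to feed complex II.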

For series [16], the system named is T47D. The series is described as follows: Inhibition of electron transport protein complex 3-mediated cellular respiration in digitonin-permeabilized human T47D cells at 10 to 30 nM presence of succinate. The format is cell-based. An outline of the steps: as §5
Series [17] concerns T47D. The series can be described thus: Inhibition of electron transport protein complex 4-mediated cellular respiration in digitonin-permeabilized human T47D cells at 10 to 30 nM presence of succinate. Type of series: cell-based.
Series [18] relates to T47D. The series is described as follows: Inhibition of electron transport protein complex 1-mediated cellular respiration in digitonin-permeabilized human T47D cells at 10 nM presence of succinate. The format is cell-based. An outline of the steps: as §5
Series [19] is described as follows: Neurotoxicity in Wistar rat cerebellar granule neurons assessed as cell death at 10 nM after 24 hrs using propidium iodide and Hoescht 33342 staining. The note with it: neuron, 0.01 µM. The format is toxicity, cell-based. An outline of the steps: (§6)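 Primary cerebellar granule neurons from 6-7-day-old Wistar rat pups, cultured 6-10 days at 37 °C. Cells exposed to compound for 24 h, then stained 20 min with Hoechst 33342 (5 μg/mL) and propidium iodide (1 μg/mL) in pH 7.3 buffer. At least 100 cells scored per treatment. Scoring: PI+ = late apoptotic/necrotic; PI− with condensed or fragmented nuclei = apoptotic; PI− with swollen, fragmented nuclei = early necrotic.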

Series [20] in a line: Neurotoxicity in Wistar rat cerebellar granule neurons assessed as apoptotic cells at 0.01 uM after 24 hrs using propidium iodide and Hoescht 33342 staining. Type of series: toxicity, cell-based. As to conditions: neuron. An outline of the steps:
as §6

The nature of series [21]: Neurotoxicity in Wistar rat cerebellar granule neurons assessed as attached dead cells at 0.1 uM after 24 hrs using propidium iodide and Hoescht 33342 staining. Type of series: toxicity, cell-based. The note with it: neuron. An outline of the steps: as §6

Turning to `C=CC/C=C\Cc1csc(C(C)(C)[C@@H](C/C=C\C(=C)CCNC(=O)OC)OC(C)=O)n1`, in the series on T47D [1], the inhibition entry is “Active”. For the same compound, the inhibition result with T47D [2] and with T47D [3] was “Dose-dependent effect” throughout. Also, in the series with T47D [4], the Activity is reported as 55%. In addition, the outcome with MDA-MB-231 was Active.

With `C=CC/C=C\Cc1csc(C(C)(C)[C@H](O)C/C=C/C(O)(CO)CCNC(=O)OC)n1` (stereo not given in full), the inhibition result in the series on T47D [1], in the series with T47D [5] and in the series on T47D [6] was “inactive” in each case. The inhibition entry in the series with T47D [7] was “Active”. The outcome with MDA-MB-231 was Active.

On to `C=CC/C=C\Cc1csc(C(C)(C)[C@H](O)C/C=C\C(=C)CCNC(=O)OC)n1` [MYCOTHIAZOLE], for which the outcome with T47D [8] and in the series on MDA-MB-231 was Active. Besides, the inhibition entry in the series on T47D [1], in the series on T47D [10], with T47D [12] and in the series with T47D [18] was “Active” throughout. Besides, the inhibition entry with T47D [9], in the series with T47D [11], in the series on T47D [13], with T47D [15], with T47D [16] and in the series on T47D [17] was “inactive” in each case. The inhibition result with T47D [2], in the series with T47D [3] and in the series on T47D [14] was “Dose-dependent effect” throughout. Also, the Activity in the series on T47D [4] is given as 55%; in series [19], “Toxic”; in [20], 85%.

Regarding `C=C(C)[C@H]1Cc2c(ccc3c2O[C@@H]2COc4cc(OC)c(OC)cc4[C@@H]2C3=O)O1` [ROTENONE], the results for the Activity result in series [19] and in [21] were “Toxic” and 60%, respectively.
